Reference: ChEMBL document CHEMBL1221207, “Expanding the promiscuity of a natural-product glycosyltransferase by directed evolution” (Nat Chem Biol, 2007)
Positions count from the first letter of the chain named.

Legend:
[1] = tested on: T1, Oleandomycin glycosyltransferase (Streptomyces antibioticus), Q53685 [P67T]; experiment: Activity of Streptomyces antibioticus OleD P67T mutant assessed as conversion rate of compound to produce glucoside 3 using NDP sugar donor UDP-xylose after 3 hrs by HPLC
T1 sequence (whole entry): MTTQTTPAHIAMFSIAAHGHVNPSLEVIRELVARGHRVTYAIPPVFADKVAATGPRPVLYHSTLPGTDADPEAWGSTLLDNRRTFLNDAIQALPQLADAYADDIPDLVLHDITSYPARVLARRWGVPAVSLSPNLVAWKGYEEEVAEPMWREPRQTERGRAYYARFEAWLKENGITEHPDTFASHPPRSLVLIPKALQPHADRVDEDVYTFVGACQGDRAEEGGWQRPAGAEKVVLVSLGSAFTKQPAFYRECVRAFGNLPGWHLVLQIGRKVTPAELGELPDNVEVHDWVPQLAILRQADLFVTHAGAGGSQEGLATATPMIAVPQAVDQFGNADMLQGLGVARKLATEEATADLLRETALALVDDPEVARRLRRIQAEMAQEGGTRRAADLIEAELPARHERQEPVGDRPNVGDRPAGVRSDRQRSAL
Outline: (§1)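 End-point donor-specificity assay with purified OleD enzyme. Percentage conversion was read after 3 h. Quenched reactions were run by reverse-phase C18 HPLC with a 10–90% CH3CN gradient in 0.1% formic acid/H2O over 20 min at 1 ml min–1, with detection at 254 nm. Products were identified by LC-MS, by comparison to standards where available, and by fluorescence.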

[2] = tested on: T2, Oleandomycin glycosyltransferase (Streptomyces antibioticus), Q53685 [S132F]; experiment: Activity of Streptomyces antibioticus OleD S132F mutant assessed as conversion rate of compound to produce glucoside 3 using NDP sugar donor UDP-6-azido-glucose after 3 hrs by HPLC; outline: as §1
T2 sequence (whole entry): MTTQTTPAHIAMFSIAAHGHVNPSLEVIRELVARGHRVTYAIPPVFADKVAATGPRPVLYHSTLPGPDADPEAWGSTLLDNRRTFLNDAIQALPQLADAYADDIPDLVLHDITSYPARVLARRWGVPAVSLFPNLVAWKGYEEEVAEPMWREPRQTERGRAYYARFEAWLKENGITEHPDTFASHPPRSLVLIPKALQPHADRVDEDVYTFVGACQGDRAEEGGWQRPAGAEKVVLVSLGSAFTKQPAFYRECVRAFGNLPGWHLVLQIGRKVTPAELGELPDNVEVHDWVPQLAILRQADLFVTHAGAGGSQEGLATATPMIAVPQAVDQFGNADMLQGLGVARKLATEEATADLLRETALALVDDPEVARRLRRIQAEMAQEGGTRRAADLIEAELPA

[3] = tested on: T1, Oleandomycin glycosyltransferase (Streptomyces antibioticus), Q53685 [P67T]; experiment: Activity of Streptomyces antibioticus OleD P67T mutant assessed as as rate of glucoside formation measured as nanomoles of product formed per minute per mg of enzyme
[4] = tested on: T1, Oleandomycin glycosyltransferase (Streptomyces antibioticus), Q53685 [P67T]; experiment: Activity of Streptomyces antibioticus OleD P67T mutant assessed as conversion rate of compound to produce glucoside 3 using NDP sugar donor UDP-glucose after 3 hrs by HPLC; outline: as §1
[5] = tested on: T3, Oleandomycin glycosyltransferase (Streptomyces antibioticus), Q53685 [P67T,S132F,A242V]; experiment: Activity of Streptomyces antibioticus OleD P67T/S132F/A242V mutant assessed as conversion rate of compound to produce glucoside 3 using NDP sugar UDP-xylose after 3 hrs by HPLC; outline: as §1
T3 sequence (whole entry): T1 sequence (whole entry) with S132F, A242V

[6] = tested on: T4, Oleandomycin glycosyltransferase (Streptomyces antibioticus), Q53685 [A242V]; experiment: Activity of Streptomyces antibioticus OleD A242V mutant assessed as conversion rate of compound to produce glucoside 3 using NDP sugar donor UDP-glucose after 3 hrs by HPLC; outline: as §1
T4 sequence (whole entry): T1 sequence (whole entry) with T67P, A242V

[7] = tested on: T3, Oleandomycin glycosyltransferase (Streptomyces antibioticus), Q53685 [P67T,S132F,A242V]; experiment: Activity of Streptomyces antibioticus OleD P67T/S132F/A242V mutant assessed as conversion rate of compound to produce glucoside 3 using NDP sugar donor-UDP-3-deoxy-glucose after 3 hrs by HPLC; outline: as §1
[8] = tested on: T3, Oleandomycin glycosyltransferase (Streptomyces antibioticus), Q53685 [P67T,S132F,A242V]; experiment: Activity of Streptomyces antibioticus OleD P67T/S132F/A242V mutant assessed as conversion rate of compound to produce glucoside 3 using NDP sugar donor-UDP-4,6-dideoxyglucose after 3 hrs by HPLC; outline: as §1
[9] = tested on: T3, Oleandomycin glycosyltransferase (Streptomyces antibioticus), Q53685 [P67T,S132F,A242V]; experiment: Activity of Streptomyces antibioticus OleD P67T/S132F/A242V mutant assessed as conversion rate of compound to produce glucoside 3 using NDP sugar donor UDP-3-amino-glucose after 3 hrs by HPLC; outline: as §1
[10] = tested on: T3, Oleandomycin glycosyltransferase (Streptomyces antibioticus), Q53685 [P67T,S132F,A242V]; experiment: Activity of Streptomyces antibioticus OleD P67T/S132F/A242V mutant assessed as conversion rate of compound to produce glucoside 3 using NDP sugar UDP-6-azido-glucose after 3 hrs by HPLC; outline: as §1
[11] = tested on: T4, Oleandomycin glycosyltransferase (Streptomyces antibioticus), Q53685 [A242V]; experiment: Activity of Streptomyces antibioticus OleD A242V mutant assessed as conversion rate of compound to produce glucoside 3 using NDP sugar donor UDP-6-azido-glucose after 3 hrs by HPLC; outline: as §1

## Cc1cc(=O)oc2cc(O)ccc12
[1]
  Activity: 2%
[2]
  Activity: 1%
[3]
  Activity: 15.7 nmol/min
[4]
  Activity: 51%
[5]
  Activity: 31%
[6]
  Activity: 38%
[7]
  Activity: 8%
[8]
  Activity: 45%
[9]
  Activity: 4%
[10]
  Activity: 41%
[11]
  Activity: 2%
